ChEMBL document CHEMBL1140728, “Synthesis and biological activity of human neuropeptide S analogues modified in position 2” (J Med Chem, 2008)
pEC50: −log10 of the molar value. Non-standard residues stand in square brackets, D forms with d. Residues, ends and D or L forms follow the SMILES beside them. Phe(4-CF3) = N[C@@H](Cc1ccc(C(F)(F)F)cc1)C(=O)O; Phe(4-Br) = N[C@@H](Cc1ccc(Br)cc1)C(=O)O; Phe(4-CN) = N#Cc1ccc(C[C@H](N)C(=O)O)cc1; Phe(4-F) = N[C@@H](Cc1ccc(F)cc1)C(=O)O; Phe(4-I) = N[C@@H](Cc1ccc(I)cc1)C(=O)O; Phe(4-Me) = Cc1ccc(C[C@H](N)C(=O)O)cc1; 2Nal = N[C@@H](Cc1ccc2ccccc2c1)C(=O)O; Phe(2-Me) = Cc1ccccc1C[C@H](N)C(=O)O; hPhe = N[C@@H](CCc1ccccc1)C(=O)O; Tic = O=C(O)[C@@H]1Cc2ccccc2CN1; Cha = N[C@@H](CC1CCCCC1)C(=O)O; Aic = NC1(C(=O)O)Cc2ccccc2C1; Nphe = O=C(O)CNCc1ccccc1

Key:
Neuropeptide S receptor = molecular target: T1, Neuropeptide S receptor (Mus musculus, UniProt Q8BZP8); test: Agonist activity at mouse recombinant NPS receptor expressed in HEK293 cells assessed as intracellular calcium mobilization; assay type: functional, cell-based
T1 sequence (Q8BZP8 whole entry): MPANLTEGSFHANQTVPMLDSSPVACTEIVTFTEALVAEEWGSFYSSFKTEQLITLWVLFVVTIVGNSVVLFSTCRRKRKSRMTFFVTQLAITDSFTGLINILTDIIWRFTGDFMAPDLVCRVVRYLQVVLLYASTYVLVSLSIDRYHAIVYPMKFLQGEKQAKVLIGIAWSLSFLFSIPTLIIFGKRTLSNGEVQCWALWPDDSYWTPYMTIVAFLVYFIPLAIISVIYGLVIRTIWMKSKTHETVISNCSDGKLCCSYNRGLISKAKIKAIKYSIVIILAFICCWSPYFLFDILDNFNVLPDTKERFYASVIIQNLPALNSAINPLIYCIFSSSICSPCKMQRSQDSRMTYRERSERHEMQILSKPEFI
How it was run: (§1)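 HEK293 cells stably expressing mouse NPSR, kept in DMEM with 10% FBS, 2 mM L-glutamine and hygromycin (100 mg/L), were seeded at 50 000 cells/well. Next day they were loaded with Fluo-4 AM (3 µmol), probenecid (2.5 mmol) and 0.01% pluronic acid for 30 min at 37 °C. Agonist dilutions in HBSS/HEPES with 0.02% BSA were added, and FlexStation II fluorescence was read at 22 °C.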

[1] = molecular target: T2, Neuropeptide S receptor (Mus musculus) (UniProt Q8BZP8); test: Agonist activity at mouse recombinant NPS receptor expressed in HEK293 cells assessed as intracellular calcium mobilization relative to baseline; assay type: functional, cell-based; how it was run: as §1
T2 sequence (whole entry): T1 sequence (Q8BZP8 whole entry)

Compound | pEC50 (Neuropeptide S receptor) | Emax [1] [%]
CSCC[C@H](NC(=O)CNC(=O)[C@@H](NC(=O)CNC(=O)[C@@H](NC(=O)CNC(=O)[C@H](CC(N)=O)NC(=O)[C@H](CCCNC(=N)N)NC(=O)[C@@H]1Cc2ccccc2CN1C(=O)[C@@H](N)CO)C(C)C)[C@@H](C)O)C(=O)N[C@@H](CCCCN)C(=O)N[C@@H](CCCCN)C(=O)N[C@H](C(=O)N[C@@H](CO)C(=O)N[C@@H](Cc1ccccc1)C(=O)N[C@@H](CCC(N)=O)C(=O)N[C@@H](CCCNC(=N)N)C(=O)N[C@@H](C)C(=O)N[C@@H](CCCCN)C(=O)N[C@@H](CO)C(=O)O)[C@@H](C)O (H-S[Tic]RNGVGTGMKKTSFQRAKS-OH) | 8.09 | 244
CSCC[C@H](NC(=O)CNC(=O)[C@@H](NC(=O)CNC(=O)[C@@H](NC(=O)CNC(=O)[C@H](CC(N)=O)NC(=O)[C@H](CCCNC(=N)N)NC(=O)[C@H](Cc1ccc(F)cc1)NC(=O)[C@@H](N)CO)C(C)C)[C@@H](C)O)C(=O)N[C@@H](CCCCN)C(=O)N[C@@H](CCCCN)C(=O)N[C@H](C(=O)N[C@@H](CO)C(=O)N[C@@H](Cc1ccccc1)C(=O)N[C@@H](CCC(N)=O)C(=O)N[C@@H](CCCNC(=N)N)C(=O)N[C@@H](C)C(=O)N[C@@H](CCCCN)C(=O)N[C@@H](CO)C(=O)O)[C@@H](C)O (H-S[Phe(4-F)]RNGVGTGMKKTSFQRAKS-OH) | 8.96 | 291
H-SHRNGVGTGMKKTSFQRAKS-OH | 6.88 | 288
CSCC[C@H](NC(=O)CNC(=O)[C@@H](NC(=O)CNC(=O)[C@@H](NC(=O)CNC(=O)[C@H](CC(N)=O)NC(=O)[C@H](CCCNC(=N)N)NC(=O)[C@H](Cc1ccccc1C)NC(=O)[C@@H](N)CO)C(C)C)[C@@H](C)O)C(=O)N[C@@H](CCCCN)C(=O)N[C@@H](CCCCN)C(=O)N[C@H](C(=O)N[C@@H](CO)C(=O)N[C@@H](Cc1ccccc1)C(=O)N[C@@H](CCC(N)=O)C(=O)N[C@@H](CCCNC(=N)N)C(=O)N[C@@H](C)C(=O)N[C@@H](CCCCN)C(=O)N[C@@H](CO)C(=O)O)[C@@H](C)O (H-S[Phe(2-Me)]RNGVGTGMKKTSFQRAKS-OH) | 8.73 | 222
CSCC[C@H](NC(=O)CNC(=O)[C@@H](NC(=O)CNC(=O)[C@@H](NC(=O)CNC(=O)[C@H](CC(N)=O)NC(=O)[C@H](CCCNC(=N)N)NC(=O)CN(Cc1ccccc1)C(=O)[C@@H](N)CO)C(C)C)[C@@H](C)O)C(=O)N[C@@H](CCCCN)C(=O)N[C@@H](CCCCN)C(=O)N[C@H](C(=O)N[C@@H](CO)C(=O)N[C@@H](Cc1ccccc1)C(=O)N[C@@H](CCC(N)=O)C(=O)N[C@@H](CCCNC(=N)N)C(=O)N[C@@H](C)C(=O)N[C@@H](CCCCN)C(=O)N[C@@H](CO)C(=O)O)[C@@H](C)O (H-S[Nphe]RNGVGTGMKKTSFQRAKS-OH) | 7.81 | 246
CSCC[C@H](NC(=O)CNC(=O)[C@@H](NC(=O)CNC(=O)[C@@H](NC(=O)CNC(=O)[C@H](CC(N)=O)NC(=O)[C@H](CCCNC(=N)N)NC(=O)[C@H](Cc1ccc(C#N)cc1)NC(=O)[C@@H](N)CO)C(C)C)[C@@H](C)O)C(=O)N[C@@H](CCCCN)C(=O)N[C@@H](CCCCN)C(=O)N[C@H](C(=O)N[C@@H](CO)C(=O)N[C@@H](Cc1ccccc1)C(=O)N[C@@H](CCC(N)=O)C(=O)N[C@@H](CCCNC(=N)N)C(=O)N[C@@H](C)C(=O)N[C@@H](CCCCN)C(=O)N[C@@H](CO)C(=O)O)[C@@H](C)O (H-S[Phe(4-CN)]RNGVGTGMKKTSFQRAKS-OH) | 8.48 | 296
H-SWRNGVGTGMKKTSFQRAKS-OH | 8.65 | 323
CSCC[C@H](NC(=O)CNC(=O)[C@@H](NC(=O)CNC(=O)[C@@H](NC(=O)CNC(=O)[C@H](CC(N)=O)NC(=O)[C@H](CCCNC(=N)N)NC(=O)C1(NC(=O)[C@@H](N)CO)Cc2ccccc2C1)C(C)C)[C@@H](C)O)C(=O)N[C@@H](CCCCN)C(=O)N[C@@H](CCCCN)C(=O)N[C@H](C(=O)N[C@@H](CO)C(=O)N[C@@H](Cc1ccccc1)C(=O)N[C@@H](CCC(N)=O)C(=O)N[C@@H](CCCNC(=N)N)C(=O)N[C@@H](C)C(=O)N[C@@H](CCCCN)C(=O)N[C@@H](CO)C(=O)O)[C@@H](C)O (H-S[Aic]RNGVGTGMKKTSFQRAKS-OH) | 7.47 | 211
CSCC[C@H](NC(=O)CNC(=O)[C@@H](NC(=O)CNC(=O)[C@@H](NC(=O)CNC(=O)[C@H](CC(N)=O)NC(=O)[C@H](CCCNC(=N)N)NC(=O)[C@H](Cc1ccc(I)cc1)NC(=O)[C@@H](N)CO)C(C)C)[C@@H](C)O)C(=O)N[C@@H](CCCCN)C(=O)N[C@@H](CCCCN)C(=O)N[C@H](C(=O)N[C@@H](CO)C(=O)N[C@@H](Cc1ccccc1)C(=O)N[C@@H](CCC(N)=O)C(=O)N[C@@H](CCCNC(=N)N)C(=O)N[C@@H](C)C(=O)N[C@@H](CCCCN)C(=O)N[C@@H](CO)C(=O)O)[C@@H](C)O (H-S[Phe(4-I)]RNGVGTGMKKTSFQRAKS-OH) | 8.75 | 243
CSCC[C@H](NC(=O)CNC(=O)[C@@H](NC(=O)CNC(=O)[C@@H](NC(=O)CNC(=O)[C@H](CC(N)=O)NC(=O)[C@H](CCCNC(=N)N)NC(=O)[C@H](Cc1ccc2ccccc2c1)NC(=O)[C@@H](N)CO)C(C)C)[C@@H](C)O)C(=O)N[C@@H](CCCCN)C(=O)N[C@@H](CCCCN)C(=O)N[C@H](C(=O)N[C@@H](CO)C(=O)N[C@@H](Cc1ccccc1)C(=O)N[C@@H](CCC(N)=O)C(=O)N[C@@H](CCCNC(=N)N)C(=O)N[C@@H](C)C(=O)N[C@@H](CCCCN)C(=O)N[C@@H](CO)C(=O)O)[C@@H](C)O [[2Nal2]hNPS] (H-S[2Nal]RNGVGTGMKKTSFQRAKS-OH) | 8.66 | 213

Further compounds by rising pEC50 (Neuropeptide S receptor), results first:

pEC50 (Neuropeptide S receptor) | Emax [1] [%] | Compound
8.38 | 216 | CSCC[C@H](NC(=O)CNC(=O)[C@@H](NC(=O)CNC(=O)[C@@H](NC(=O)CNC(=O)[C@H](CC(N)=O)NC(=O)[C@H](CCCNC(=N)N)NC(=O)[C@H](CCc1ccccc1)NC(=O)[C@@H](N)CO)C(C)C)[C@@H](C)O)C(=O)N[C@@H](CCCCN)C(=O)N[C@@H](CCCCN)C(=O)N[C@H](C(=O)N[C@@H](CO)C(=O)N[C@@H](Cc1ccccc1)C(=O)N[C@@H](CCC(N)=O)C(=O)N[C@@H](CCCNC(=N)N)C(=O)N[C@@H](C)C(=O)N[C@@H](CCCCN)C(=O)N[C@@H](CO)C(=O)O)[C@@H](C)O (H-S[hPhe]RNGVGTGMKKTSFQRAKS-OH)
8.59 | 286 | CSCC[C@H](NC(=O)CNC(=O)[C@@H](NC(=O)CNC(=O)[C@@H](NC(=O)CNC(=O)[C@H](CC(N)=O)NC(=O)[C@H](CCCNC(=N)N)NC(=O)[C@H](Cc1ccc(C(F)(F)F)cc1)NC(=O)[C@@H](N)CO)C(C)C)[C@@H](C)O)C(=O)N[C@@H](CCCCN)C(=O)N[C@@H](CCCCN)C(=O)N[C@H](C(=O)N[C@@H](CO)C(=O)N[C@@H](Cc1ccccc1)C(=O)N[C@@H](CCC(N)=O)C(=O)N[C@@H](CCCNC(=N)N)C(=O)N[C@@H](C)C(=O)N[C@@H](CCCCN)C(=O)N[C@@H](CO)C(=O)O)[C@@H](C)O (H-S[Phe(4-CF3)]RNGVGTGMKKTSFQRAKS-OH)
8.63 | 312 | H-SYRNGVGTGMKKTSFQRAKS-OH
8.87 | 221 | CSCC[C@H](NC(=O)CNC(=O)[C@@H](NC(=O)CNC(=O)[C@@H](NC(=O)CNC(=O)[C@H](CC(N)=O)NC(=O)[C@H](CCCNC(=N)N)NC(=O)[C@H](CC1CCCCC1)NC(=O)[C@@H](N)CO)C(C)C)[C@@H](C)O)C(=O)N[C@@H](CCCCN)C(=O)N[C@@H](CCCCN)C(=O)N[C@H](C(=O)N[C@@H](CO)C(=O)N[C@@H](Cc1ccccc1)C(=O)N[C@@H](CCC(N)=O)C(=O)N[C@@H](CCCNC(=N)N)C(=O)N[C@@H](C)C(=O)N[C@@H](CCCCN)C(=O)N[C@@H](CO)C(=O)O)[C@@H](C)O (H-S[Cha]RNGVGTGMKKTSFQRAKS-OH)
9.17 | 317 | CSCC[C@H](NC(=O)CNC(=O)[C@@H](NC(=O)CNC(=O)[C@@H](NC(=O)CNC(=O)[C@H](CC(N)=O)NC(=O)[C@H](CCCNC(=N)N)NC(=O)[C@H](Cc1ccc(C)cc1)NC(=O)[C@@H](N)CO)C(C)C)[C@@H](C)O)C(=O)N[C@@H](CCCCN)C(=O)N[C@@H](CCCCN)C(=O)N[C@H](C(=O)N[C@@H](CO)C(=O)N[C@@H](Cc1ccccc1)C(=O)N[C@@H](CCC(N)=O)C(=O)N[C@@H](CCCNC(=N)N)C(=O)N[C@@H](C)C(=O)N[C@@H](CCCCN)C(=O)N[C@@H](CO)C(=O)O)[C@@H](C)O (H-S[Phe(4-Me)]RNGVGTGMKKTSFQRAKS-OH)
9.19 | 309 | CSCC[C@H](NC(=O)CNC(=O)[C@@H](NC(=O)CNC(=O)[C@@H](NC(=O)CNC(=O)[C@H](CC(N)=O)NC(=O)[C@H](CCCNC(=N)N)NC(=O)[C@H](Cc1ccc(Br)cc1)NC(=O)[C@@H](N)CO)C(C)C)[C@@H](C)O)C(=O)N[C@@H](CCCCN)C(=O)N[C@@H](CCCCN)C(=O)N[C@H](C(=O)N[C@@H](CO)C(=O)N[C@@H](Cc1ccccc1)C(=O)N[C@@H](CCC(N)=O)C(=O)N[C@@H](CCCNC(=N)N)C(=O)N[C@@H](C)C(=O)N[C@@H](CCCCN)C(=O)N[C@@H](CO)C(=O)O)[C@@H](C)O (H-S[Phe(4-Br)]RNGVGTGMKKTSFQRAKS-OH)
